# This is a sample that favours compounds with a hit; in the whole collection about 2.2% have one here.
# ROMK mod: modulates human ROMK potassium channel activity. P48048. Tet-inducible ROMK, thallium flux fluorescence; actives lie on both sides. B-score at 10 µM. hit rate 2% among 130,000. AID 1918;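 active = signal ratio slope over the read window, or its plate-corrected B-score, at least 3 SD from the plate mean, either direction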;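 also: B-score of the F/F0 ratio slope over 7 to 12 s after thallium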
# Target sequence (P48048 whole entry, looked up): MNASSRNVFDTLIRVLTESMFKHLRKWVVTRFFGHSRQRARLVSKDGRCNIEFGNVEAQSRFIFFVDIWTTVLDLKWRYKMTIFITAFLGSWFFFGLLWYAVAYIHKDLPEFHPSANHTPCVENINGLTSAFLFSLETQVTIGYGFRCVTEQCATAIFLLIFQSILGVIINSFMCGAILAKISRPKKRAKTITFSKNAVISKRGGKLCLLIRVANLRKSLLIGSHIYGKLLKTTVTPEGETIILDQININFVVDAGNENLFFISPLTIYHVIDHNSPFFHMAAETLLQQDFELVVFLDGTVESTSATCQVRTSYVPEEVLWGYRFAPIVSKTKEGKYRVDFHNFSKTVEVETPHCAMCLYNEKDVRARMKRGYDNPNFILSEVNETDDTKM
# PMI act: increases human mannose-6-phosphate isomerase activity. P34949. hit rate 0.005% among 190,000. activation factor at 20 µM. purified human PMI, coupled resazurin fluorescence, 20 min; stronger effect = higher value; 1 = vehicle control, 0 substrate-free wells;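 active = activation factor of 2 or more at 20 µM, relative to plate controls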
# G6PDH CS: counter-screen for G6PDH assay hits: L. mesenteroides G6PDH inhibition; inhibition, % at 5 µM; Purified L. mesenteroides G6PDH, diaphorase/resazurin coupled fluorescence, 45 min; AID 1020; hit rate 0.12% among 200,000; in the data active = inhibition above about 50%
# PMI act satM6P: PMI (human) activation, high substrate; P34949; coupled PMI enzyme assay, resazurin fluorescence, 20 min; stronger effect = higher value; 1 = untreated enzyme, 0 = substrate-free blank; activation factor at 20 µM; hit rate 0.34% among 190,000;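 active = activation factor of 2 or more at 20 µM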
#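 Test system: human phosphomannose isomerase with PGI, G6PDH, diaphorase coupling enzymes / Doses: 20 µM compound, 1% DMSO / Times: enzyme reaction with compound 20 min at room temperature / Measured by: Diaphorase-driven resazurin-to-resorufin fluorescence, excitation 544, emission 590 nm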
# Diaphorase act: counter-screen for diaphorase-based assays: diaphorase activators and chemical reducers. Diaphorase/resazurin coupled assay, resorufin fluorescence, 16 min; stronger effect = higher value; 1 = vehicle wells, 0 = NADH-free wells. activation factor at 20 µM. hit rate 0.005% among 190,000. AID 1229;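 active = diaphorase activity raised at least twofold by the compound at 20 µM; inactive = activation factor below 2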
#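 Material: Clostridium kluyveri diaphorase, purified enzyme; Quantity: enzyme 0.07 U/mL final; Medium: HEPES pH 7.4 buffer with MgCl2 and Tween 20; Dosing: single compound dose of 20 µM, 1% DMSO final; Schedule: 16 min reaction at room temperature; Measured by: red resorufin fluorescence at 544/590 nm excitation/emission.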
# Diaph inh CS: counter-screen for diaphorase-based assays: diaphorase inhibitors and chemical oxidizers | diaphorase resazurin-to-resorufin fluorescence, NADH, 16 min; bacterial (C. kluyveri) enzyme, not human | inhibition, % at 20 µM | hit rate 0.69% among 190,000 | AID 1217;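 active = primary screen inhibition at 20 µM above a set limit, cut at about 50% in these data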;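 also: plate controls were DMSO with full reaction for no effect and wells lacking NADH for full effect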
#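 System: Bacterial diaphorase enzyme (C. kluyveri) | Incubation: 16-min room-temperature incubation before reading | Benchmarks: No-NADH positive control and DMSO neutral control | Measured by: Resorufin fluorescence 544/590 nm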
# * hit, by the source's call; nt = no result shown.
SMILES,ROMK mod,PMI act,G6PDH CS,PMI act satM6P,Diaphorase act,Diaph inh CS
O=C(c1ccc2c(=O)n3c(nc2c1)CCCCC3)N1CCc2ccccc21,0.0188,nt,nt,nt,nt,nt
NC(=S)N=Nc1c(O)[nH]c2c(Br)cc(Br)cc12,nt,0.8,9.7,0.6,0.9,13.2
CC1Cc2ccccc2N1C(=S)NC(=O)c1ccco1 (centres undefined),0.573,1,1.1,1.1,1,-2.9
S=c1[nH]ncn1/N=C/c1cccc(Oc2ccccc2)c1,2.36,0.8,7.8,0.9,0.2,85.0*
COc1cc(S(=O)(=O)Nc2c(C)cc(C)cc2C)ccc1Cl,0.143,0.8,13.6,0.9,0.8,22.9
CCOc1ccc(C(=O)NCC(=O)OCC(=O)N2CCCCC2)cc1,0.946*,1,-1.4,1,1,4.8
CS(=O)(=O)N1N=C(c2cccs2)CC1c1ccco1 (centres undefined),-0.244,0.9,13.6,0.8,0.7,26.1
COCC(=O)N/N=C/c1c(C)[nH]n(-c2ccccc2)c1=O,0.742,0.7,12.7,1,0.6,37.0
N#Cc1c(N)nc2c3c(sc(=N)c2c1N)NC(=O)CC3c1ccccc1 (centres undefined),nt,0.8,-15.6,0.9,0.7,26.2
CC1=Nc2ccccc2N=C(NC(=O)c2ccccc2)C1c1ccccc1 (centres undefined),0.378,0.8,4.3,0.8,0.8,20.6
O=C(Cc1ccc(F)cc1)Nc1nnc(SCC(=O)NC2CCCC2)s1,-0.462,1,4.3,1,0.9,6.8
N#CC1=C(N)SC(N)=C(C#N)C1CCC1CCCCC1,nt,1,-3.1,1.2,0.5,53.6*
O=C1OC(c2ccc3c(c2)OCO3)N(C(=O)c2ccc(Cl)c(Cl)c2)c2ccccc21 (centres undefined),0.533*,0.9,0.5,1,0.9,9.4
COC(=O)c1cccc(Cn2c(Cl)c(/C=N/Nc3ccccc3C)sc2=O)c1,0.0518,1.5,-4.9,2.5*,0.8,16.9
Fc1cccc2sc(Nc3nnc(-c4ccco4)o3)nc12,5.09*,0.8,12.9,1,0.5,48.4
COC(=O)C1=C(C)N(C2CCCCC2)C(=O)/C1=C\c1cccs1,-0.427,1,-2.4,0.9,0.8,16.5
CC(=O)Nc1ccc(NC(=O)COC(=O)C2c3ccccc3Oc3ccccc32)cc1,nt,0.9,-3.4,0.9,0.9,9.7
Oc1c(C=NCc2ccccc2)sc2ccccc12,-0.105,1,5.8,1,0.9,6.3
Nc1ccc2c(c1)Nc1ccccc1CC2,-0.607,0.7,27.5,0.6,0.4,61.5*
CC(=O)C(C(C)=O)c1c(Cl)c(O)c(O)c2c(C(=O)c3ccccc3)coc12,-3.43*,0.4,6.8,0.4,0.3,67.2*
Oc1cccc(C=NCc2ccccc2)c1O,0.296,0.5,60.2*,0.5,0.4,61.7*
Cc1nn(-c2ccc(Cl)nn2)c(=O)c2ccccc12,-0.0301,1,-0.7,0.9,0.9,6.2
COc1ccc(C(=O)C2CCCN(C(=O)C3=CCCC3)C2)cc1OC (centres undefined),0.905,1,7.4,1,0.9,10.8
Oc1ccc(/C=N/N=C(c2ccccc2)c2ccccc2)c(O)c1O,nt,0.3,-28.1,0.4,0.3,75.0*
O=C(O)c1cccc(Cn2c(Cl)c(/C=N/NC(=O)c3ccccc3)sc2=O)c1,nt,1,2.1,1,0.9,6.2
SMILES,ROMK mod,PMI act,G6PDH CS,PMI act satM6P,Diaphorase act,Diaph inh CS
O=C(COC(=O)CCc1ccccc1)NC12CC3CC(CC(C3)C1)C2,0.521,0.9,2.8,0.9,0.3,71.2*
O=C(COc1cccc(F)c1)Nc1ccc2[nH]c(=O)[nH]c2c1,0.047,0.9,10.0,0.8,0.4,55.4*
COc1cc(/C=N/NC(=O)c2cc3ccccc3cc2O)ccc1OCCN1CCCCC1,nt,0.3,-2.8,0.4,0.1,89.3*
Cn1c(=O)[nH]c(=O)c2c1nc(N1CCOCC1)n2CC(=O)c1ccccc1,0.313,0.9,19.6,0.8,0.9,14.0
COc1cc([N+](=O)[O-])cc(/C=N/NC(=O)C(C)Nc2cccc3ccccc23)c1O (centres undefined),nt,1,-16.5,0.7,0.3,70.5*
CCCCOc1ccc(Nc2cc(Cl)ccc2C(=O)O)cn1,3.1*,nt,nt,nt,nt,nt
CCc1ccc(C2C(C(=O)O)c3ccccc3C(=O)N2C)cc1 (centres undefined),0.412,1.1,0.2,1.1,0.9,11.7
CC1CCN(CCCn2c(=S)[nH]c3c(sc4ccccc43)c2=O)CC1,0.826,1.3,-1.1,1.2,0.4,58.2*
CC1C/C(=C/c2ccccn2)C(=O)/C(=C/c2ccccn2)C1 (centres undefined),-4.69*,1.1,-1.2,0.9,0.9,13.7
N#C/C(=N\Nc1cccc([N+](=O)[O-])c1)C(=O)c1ccc(Br)cc1,3.11*,1.3,-1.3,1.1,0.7,29.3
O=C(Nc1ccccc1N1CCCC1)c1ccc(Br)o1,nt,1.6,8.9,2.1*,1,-0.5
CCN1C(=O)[C@H]2[C@H]3[C@H](O)[C@H](O)C/C(=N\OC[C@@H](C)[C@H](OCc4ccccc4)C(C)C)[C@@H]3CC[C@H]2C1=O,-1.36,1,26.3,0.8,0.9,10.6
CC1=C(C)/C(=N\OS(=O)(=O)c2ccc(C)cc2)C=CC1=O,-1.24,0.2,31.6,0.2,0,101.1*
Cc1cccc(C(=O)NC(=S)NNC(=O)COc2ccc(Cl)cc2)c1,3.31*,0.9,4.6,1.2,0.9,7.6
O=C(CSc1ccccn1)Nc1ccc(Cl)cn1,1.06,0.9,4.8,0.9,1,2.4
O=C(Nc1ccccc1N1CCCC1)c1cccnc1,nt,1.6,4.6,2.1*,0.9,14.1
Cc1cccc(/C=N/NC(=O)C(C)Nc2cccc3ccccc23)n1 (centres undefined),0.0904,1.3,50.0*,1.7,0.7,27.7
O=C(c1ccco1)N1CCN(c2nc(C(F)(F)F)nc3c2nnn3Cc2ccccc2)CC1,nt,0.9,1.9,0.8,0.8,21.2
Cn1cnc2c(N3CCCCC3)nccc21,nt,0.9,-5.0,0.9,0.9,8.8
Cc1cc(-c2nnnn2-c2cc(Cl)cc(Cl)c2)no1,0.164,nt,nt,nt,nt,nt
COc1ccc(S(=O)(=O)Nc2nnc(Cc3ccc(OC)c(OC)c3)s2)cc1,0.633,nt,15.0,nt,nt,nt
O=C(NC(=S)NCCN1CCOCC1)c1ccc(F)cc1,0.92,1,12.0,1,0.9,7.4
